According to article PMC8802302 (Journal of Medicinal Chemistry, 2021):

Legend:
16-member kinase panel = assay: Eurofins custom enzymatic kinase panel, count of kinases inhibited; format: biochemical; conditions: 16-member Eurofins panel, 1 μM
Method in brief: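 Radiometric kinase assays were run with ATP at Km. Each test compound was tested at a single concentration of 1 μM, in duplicate, against each panel kinase, with results as percent of control. The count is the number of kinases at ≤ 10 PoC, i.e. inhibited ≥ 90%.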

PAMPA permeability = format: in vitro ADME; conditions: PBS pH 7.4, 5 h incubation
Method in brief: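 DMSO stocks of test compound were diluted in PBS pH 7.4 and added to the donor side of a precoated PAMPA plate, with PBS pH 7.4 as acceptor, for 5 h. Both compartments were quantified by chemiluminescent nitrogen detection against a calibration curve, with background nitrogen corrected. Effective permeability was calculated from donor and acceptor concentrations, using measured rather than assumed solubility.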

[1] = system: 403 wild-type (WT) human kinases; assay: DiscoverX scanMAX kinome-wide selectivity screen; format: binding; conditions: 403 WT human kinases; for no. kinases with PoC < 10: DiscoverX scanMAX, 1 μM; for S10 (1 μM): Percentage of screened kinases with PoC values < 10 at 1 μM
DRAK1 (DRAK1-NLuc) = molecular target: T1, DRAK1 (DRAK1-NLuc) (Homo sapiens, UniProt Q9UEE5); assay: NanoBRET cellular target engagement assay; format: cell-based; conditions: HEK293, 0.5 μM tracer K-9; n = 1 where no error, SEM n = 3
T1 sequence (Q9UEE5 1-414): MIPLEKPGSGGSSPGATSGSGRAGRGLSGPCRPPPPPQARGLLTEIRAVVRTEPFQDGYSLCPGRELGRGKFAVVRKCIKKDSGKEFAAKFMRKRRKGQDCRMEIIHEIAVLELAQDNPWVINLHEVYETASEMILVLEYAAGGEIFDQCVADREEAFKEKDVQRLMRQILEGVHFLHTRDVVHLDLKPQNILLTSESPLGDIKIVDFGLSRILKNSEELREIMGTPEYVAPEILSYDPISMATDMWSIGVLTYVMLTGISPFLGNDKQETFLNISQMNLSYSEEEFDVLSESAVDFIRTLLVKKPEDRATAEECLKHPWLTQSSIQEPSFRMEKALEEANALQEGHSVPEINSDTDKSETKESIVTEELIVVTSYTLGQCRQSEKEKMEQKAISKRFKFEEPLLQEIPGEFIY

TBK1 (NLuc-TBK1) = molecular target: T2, TBK1 (NLuc-TBK1) (Homo sapiens, UniProt Q9UHD2); assay: NanoBRET cellular target engagement assay; format: cell-based; conditions: HEK293, 0.5 μM tracer K-5; n = 1 where no error, SEM n = 3
T2 sequence (Q9UHD2 1-729): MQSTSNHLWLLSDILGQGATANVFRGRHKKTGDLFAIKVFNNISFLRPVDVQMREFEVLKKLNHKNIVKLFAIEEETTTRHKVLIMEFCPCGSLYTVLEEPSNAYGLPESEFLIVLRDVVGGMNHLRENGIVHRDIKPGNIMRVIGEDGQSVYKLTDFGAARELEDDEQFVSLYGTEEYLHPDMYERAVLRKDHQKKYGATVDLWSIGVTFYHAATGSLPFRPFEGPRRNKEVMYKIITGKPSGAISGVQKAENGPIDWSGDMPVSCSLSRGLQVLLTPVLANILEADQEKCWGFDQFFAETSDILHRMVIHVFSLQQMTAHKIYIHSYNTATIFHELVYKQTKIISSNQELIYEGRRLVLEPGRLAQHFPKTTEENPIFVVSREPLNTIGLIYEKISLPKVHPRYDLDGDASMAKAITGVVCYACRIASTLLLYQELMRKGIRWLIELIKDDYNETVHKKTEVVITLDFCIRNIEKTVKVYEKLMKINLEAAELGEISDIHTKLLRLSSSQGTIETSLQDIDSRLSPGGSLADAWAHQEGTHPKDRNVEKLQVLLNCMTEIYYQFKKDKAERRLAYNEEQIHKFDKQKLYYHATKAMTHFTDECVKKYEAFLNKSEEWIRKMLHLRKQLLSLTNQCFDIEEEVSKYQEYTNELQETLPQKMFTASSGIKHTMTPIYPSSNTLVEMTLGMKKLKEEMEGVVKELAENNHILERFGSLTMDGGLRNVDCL
Method in brief: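 HEK293 cells were grown in DMEM with 10% FBS at 37 °C under 5% CO2, passaged every 72 h with trypsin and kept below confluency. Cells expressed NanoLuc fusions (DRAK1-NLuc or NLuc-TBK1). Dose–response was run per the manufacturer's protocol, with 0.5 μM tracer K-9 for DRAK1 and 0.5 μM tracer K-5 for TBK1. SEM was reported where assays were repeated.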

MARK3 (NLuc-MARK3) = MARK3 (NLuc-MARK3) (Homo sapiens, UniProt P27448); assay: NanoBRET cellular target engagement assay; format: cell-based; conditions: HEK293, 0.5 μM tracer K-9; n = 1 where no error, SEM n = 2
Chain of MARK3 (NLuc-MARK3) (P27448 whole entry): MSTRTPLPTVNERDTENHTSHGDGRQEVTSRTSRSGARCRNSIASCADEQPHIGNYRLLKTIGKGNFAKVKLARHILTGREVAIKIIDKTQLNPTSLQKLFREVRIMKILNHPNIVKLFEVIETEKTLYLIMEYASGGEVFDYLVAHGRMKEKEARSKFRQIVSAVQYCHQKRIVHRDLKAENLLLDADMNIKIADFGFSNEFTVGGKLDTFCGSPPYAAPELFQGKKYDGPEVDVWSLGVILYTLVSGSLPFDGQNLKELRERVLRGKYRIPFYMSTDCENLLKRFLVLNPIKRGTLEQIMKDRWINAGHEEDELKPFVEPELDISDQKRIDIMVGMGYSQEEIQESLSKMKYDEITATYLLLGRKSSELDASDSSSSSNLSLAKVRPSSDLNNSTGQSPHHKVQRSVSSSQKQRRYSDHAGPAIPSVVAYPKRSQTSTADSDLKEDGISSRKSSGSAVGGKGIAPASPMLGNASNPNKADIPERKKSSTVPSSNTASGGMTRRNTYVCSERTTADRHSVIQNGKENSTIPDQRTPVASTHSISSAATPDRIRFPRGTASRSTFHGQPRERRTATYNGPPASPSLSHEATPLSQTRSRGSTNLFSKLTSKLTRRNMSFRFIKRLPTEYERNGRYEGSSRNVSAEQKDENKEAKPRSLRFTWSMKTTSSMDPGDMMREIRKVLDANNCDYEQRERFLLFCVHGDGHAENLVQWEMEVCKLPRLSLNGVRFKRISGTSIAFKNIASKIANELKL

MARK4 (NLuc-MARK4) = molecular target: T3, MARK4 (NLuc-MARK4) (Homo sapiens, UniProt Q96L34); assay: NanoBRET cellular target engagement assay; format: cell-based; conditions: HEK293, 0.5 μM tracer K-5; n = 1 where no error, SEM n = 2
T3 sequence (Q96L34 1-752): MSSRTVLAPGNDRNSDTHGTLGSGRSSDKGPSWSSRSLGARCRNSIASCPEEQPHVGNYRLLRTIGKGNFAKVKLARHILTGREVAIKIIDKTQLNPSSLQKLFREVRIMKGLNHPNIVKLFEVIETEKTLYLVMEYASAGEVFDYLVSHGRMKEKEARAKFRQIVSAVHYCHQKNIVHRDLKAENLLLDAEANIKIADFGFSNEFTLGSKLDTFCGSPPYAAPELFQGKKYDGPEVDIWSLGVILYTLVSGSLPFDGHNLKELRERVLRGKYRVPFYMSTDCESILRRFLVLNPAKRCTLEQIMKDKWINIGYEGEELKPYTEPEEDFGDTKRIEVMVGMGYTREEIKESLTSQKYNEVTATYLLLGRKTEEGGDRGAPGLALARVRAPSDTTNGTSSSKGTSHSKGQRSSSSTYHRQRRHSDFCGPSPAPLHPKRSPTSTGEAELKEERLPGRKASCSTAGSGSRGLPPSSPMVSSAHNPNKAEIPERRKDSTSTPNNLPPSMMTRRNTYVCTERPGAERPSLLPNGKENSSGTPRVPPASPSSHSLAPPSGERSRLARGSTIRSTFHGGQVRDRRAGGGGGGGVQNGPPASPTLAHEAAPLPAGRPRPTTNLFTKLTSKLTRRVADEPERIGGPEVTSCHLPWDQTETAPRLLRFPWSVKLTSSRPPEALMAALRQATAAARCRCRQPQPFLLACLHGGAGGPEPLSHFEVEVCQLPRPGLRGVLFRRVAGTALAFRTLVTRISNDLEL

Row | SMILES | no. kinases ≤ 10 PoC in enzyme panel (16-member kinase panel) | Pe (permeability coefficient, PAMPA) (PAMPA permeability) | no. kinases with PoC < 10 [1] | S10 (1 μM) [1] | DRAK1 NanoBRET IC50 (DRAK1 (DRAK1-NLuc)) | TBK1 NanoBRET IC50 (TBK1 (NLuc-TBK1)) | MARK3 NanoBRET IC50 (MARK3 (NLuc-MARK3)) | MARK4 NanoBRET IC50 (MARK4 (NLuc-MARK4))
1 | O=C(Nc1cccc(Nc2ncc(Br)c(NCCc3cnc[nH]3)n2)c1)N1CCCC1 [BX-912, reference compound] | 14 | low permeability |  |  |  |  |  | 
2 | NS(=O)(=O)c1ccc(CNc2nc(Nc3cccc(CN4CCOCC4)c3)ncc2Br)cc1 [Compound 6, 4-(((5-Bromo-2-((3-(morpholinomethyl)phenyl)amino)pyrimidin-4-yl)amino)methyl)benzenesulfonamide] | 4 | below the limit of quantitation | 19 |  |  |  |  | 
3 | Cc1nn(CC(F)(F)F)cc1Nc1ncc(Br)c(NCCCNC(=O)C2CCC2)n1 [Compound 7, N-(3-((5-Bromo-2-((3-methyl-1-(2,2,2-trifluoroethyl)-1H-pyrazol-4-yl)amino)pyrimidin-4-yl)amino)propyl)cyclobutanecarboxamide] | 7 |  | 62 | 0.154 | submicromolar | submicromolar |  | 
4 | Cc1nn(CC(F)(F)F)cc1Nc1nccc(NCCCNC(=O)C2CCC2)n1 [Compound 8, N-(3-((2-((3-Methyl-1-(2,2,2-trifluoroethyl)-1H-pyrazol-4-yl)amino)pyrimidin-4-yl)amino)-propyl)cyclobutanecarboxamide] | 0 |  | 1 |  |  |  |  | 
5 | Brc1cnc(Nc2cccc(CN3CCOCC3)c2)nc1NCCc1c[nH]cn1 [Compound 9, N^4-(2-(1H-Imidazol-4-yl)ethyl)-5-bromo-N^2-(3-(morpholinomethyl)phenyl)pyrimidine-2,4-diamine] | 13 | low permeability | 94 | 0.233 | submicromolar |  | submicromolar | submicromolar
6 | Cc1nn(CC(F)(F)F)cc1Nc1ncc(Br)c(NCCc2cnc[nH]2)n1 [Compound 10, N^4-(2-(1H-Imidazol-5-yl)ethyl)-5-bromo-N^2-(3-methyl-1-(2,2,2-trifluoroethyl)-1H-pyrazol-4-yl)pyrimidine-2,4-diamine] | 0 |  | 28 | 0.069 |  |  |  | 
7 | NS(=O)(=O)c1ccc(CNc2nc(Nc3cccc(CN4CCOCC4)c3)ncc2C2CC2)cc1 [Compound 11, 4-(((5-Cyclopropyl-2-((3-(morpholinomethyl)phenyl)amino)pyrimidin-4-yl)amino)methyl)-benzenesulfonamide] | 1 | low permeability | 3 | 0.007 |  |  |  | 
8 | Cc1nn(CC(F)(F)F)cc1Nc1nccc(NCc2ccc(S(N)(=O)=O)cc2)n1 [Compound 12, 4-(((2-((3-Methyl-1-(2,2,2-trifluoroethyl)-1H-pyrazol-4-yl)amino)pyrimidin-4-yl)amino)methyl)benzenesulfonamide] | 0 | below the limit of quantitation | 1 |  |  |  |  | 
9 | c1cc(CN2CCOCC2)cc(Nc2ncc(C3CC3)c(NCCc3c[nH]cn3)n2)c1 [Compound 14, N^4-(2-(1H-Imidazol-4-yl)ethyl)-5-cyclopropyl-N^2-(3-(morpholinomethyl)phenyl)pyrimidine-2,4-diamine] | 6 | low permeability | 27 | 0.067 |  |  |  | submicromolar
10 | c1cc(CN2CCOCC2)cc(Nc2nccc(NCCc3cnc[nH]3)n2)c1 [Compound 20, N^4-(2-(1H-Imidazol-5-yl)ethyl)-N^2-(3-(morpholinomethyl)phenyl)pyrimidine-2,4-diamine] | 1 |  | 9 | 0.022 |  |  |  | 
11 | NS(=O)(=O)c1ccc(CNc2nc(Nc3cccc(NC(=O)N4CCCC4)c3)ncc2C2CC2)cc1 [Compound 21, N-(3-((5-Cyclopropyl-4-((4-sulfamoylbenzyl)amino)pyrimidin-2-yl)amino)phenyl)pyrrolidine-1-carboxamide] | 1 |  | 1 |  |  |  |  | 
12 | O=C(NCCCNc1nc(Nc2cccc(NC(=O)N3CCCC3)c2)ncc1C1CC1)C1CCC1 [Compound 22, N-(3-((4-((3-(Cyclobutanecarboxamido)propyl)amino)-5-cyclopropylpyrimidin-2-yl)amino)-phenyl)pyrrolidine-1-carboxamide] | 9 | low permeability | 30 | 0.074 | submicromolar |  |  | submicromolar
13 | Cc1nn(CC(F)(F)F)cc1Nc1ncc(Br)c(NCc2ccc(S(N)(=O)=O)cc2)n1 [GSK8612, 4-(((5-Bromo-2-((3-methyl-1-(2,2,2-trifluoroethyl)-1H-pyrazol-4-yl)amino)pyrimidin-4-yl)-amino)methyl)benzenesulfonamide, reference compound] | 1 | below the limit of quantitation | 8 |  |  | submicromolar |  | 
14 | O=C(NCCCNc1nc(Nc2cccc(CN3CCOCC3)c2)ncc1C1CC1)C1CCC1 [MRT67307, reference compound] | 12 |  |  |  | submicromolar |  |  | 
15 | CN1CCc2cc(Nc3ncc(C4CC4)c(NCCCNC(=O)C4CCC4)n3)ccc2C1 [MRT68921, reference compound] | 13 |  |  |  |  |  |  | 
